Assay results from ChEMBL document CHEMBL1134785, “Synthesis and biological evaluation of prostaglandin-F alkylphosphinic acid derivatives as bone anabolic agents for the treatment of osteoporosis” (J Med Chem, 2001).

Tests used:
Rattus norvegicus [1] = assay: Bone formation rate/tissue volume (%/year)bone Histomorphometrically after a dose of 1000 ug/kg in proximal tibial metaphysis; assay type: functional; details: at 1000 µg/kg
Rattus norvegicus [2] = assay: Bone formation rate/tissue volume (%/year) bone measured histomorphometrically after a dose of 100 ug/kg in proximal tibial metaphysis; assay type: functional; details: at 100 µg/kg
Rattus norvegicus [3] = assay: Mineral apposition rate ([…])bone measured Histomorphometrically after a dose of 1000 ug/kg in proximal tibial metaphysis; assay type: functional
Method in brief: (§1)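 Ovariectomized six-month-old rats, 6-8 per group, were dosed subcutaneously once daily at 0.01–3.0 mg/kg for 60 days, starting 60 days after surgery. Vehicle was acetate-buffered saline, methylcellulose and polyoxyethylenesorbitan monooleate. Labels were xylenol orange 90 mg/kg pretreatment and calcein 10 mg/kg at 14 and 4 days before necropsy. Histomorphometry covered the proximal tibial metaphysis, 1–4 mm distal to the growth plate–metaphyseal junction. ANOVA/LSD versus vehicle.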

Rattus norvegicus [4] = assay: Trabecular no (mm)measured Histomorphometrically after a dose of 1000 ug/kg in proximal tibial metaphysis; assay type: functional, Trabecula
Method in brief: (§2)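 Six-month-old rats were ovariectomized, and 60 days later daily subcutaneous dosing began for 60 days, with vehicle of acetate-buffered saline, methylcellulose and polysorbate. Xylenol orange (90 mg/kg) labelled bone pre-treatment and calcein (10 mg/kg) 14 and 4 days pre-sacrifice. Histomorphometry covered the proximal tibial metaphysis 1-4 mm distal to the growth plate-metaphyseal junction. Groups were 6-8 rats, compared by ANOVA/LSD vs vehicle.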

Rattus norvegicus [5] = assay: Mineral apposition rate ([…])bone measured Histomorphometrically after a dose of 3000 ug/kg in proximal tibial metaphysis; assay type: functional; method in brief: as §1
Rattus norvegicus [6] = assay: Bone Volume /Tissue Volume (%)measured Histomorphometrically after a dose of 30 ug/kg in proximal tibial metaphysis; assay type: functional; details: at 30 µg/kg
Rattus norvegicus [7] = assay: Marrow area (mm) measured Histomorphometrically after a dose of 300 ug/kg in tibial diaphysis; assay type: functional
Method in brief: (§3)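 Six-month-old rats, bilaterally ovariectomized, 6-8 per group, on natural chow. After 60 days they received once-daily subcutaneous dosing for 60 days at 0.01–3.0 mg/kg. Vehicle was acetate-buffered saline with methylcellulose and polyoxyethylenesorbitan monooleate. Labels were xylenol orange 90 mg/kg before treatment and calcein 10 mg/kg 14 and 4 days before sacrifice. Tibial histomorphometry was read under fluorescent light, with ANOVA/LSD versus vehicle.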

Rattus norvegicus [8] = assay: Trabecular no (mm)measured Histomorphometrically after a dose of 300 ug/kg in proximal tibial metaphysis; assay type: functional, Trabecula; method in brief: as §2
[9] = Dissociation constant was determined; assay type: physicochemical
Rattus norvegicus [10] = assay: Periosteal mineral apposition rate ([…]) measured Histomorphometrically after a dose of 30 ug/kg in tibial diaphysis; assay type: functional; method in brief: as §3
Rattus norvegicus [11] = assay: Trabecular thickness […] measured Histomorphometrically after a dose of 100 ug/kg in proximal tibial metaphysis; assay type: functional, Trabecula; method in brief: as §2
Rattus norvegicus [12] = assay: Endosteal mineralizing surface Histomorphometrically after a dose of 10 ug/kg in tibial diaphysis; assay type: functional; method in brief: as §3
Rattus norvegicus [13] = assay: Marrow area (mm) measured Histomorphometrically after a dose of 100 ug/kg in tibial diaphysis; assay type: functional; method in brief: as §3
Rattus norvegicus [14] = assay: Mineral apposition rate ([…])bone measured Histomorphometrically after a dose of 3000 ug/kg in tibial diaphysis; assay type: functional; method in brief: as §3
Rattus norvegicus [15] = assay: Derived trabecular no […]measured using micro Computed Tomography(CT) after a dose of 3000 ug/kg in Vertebral Bone; assay type: functional, Trabecula
Method in brief: (§4)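 Micro-CT of the fifth lumbar vertebra, measuring cancellous bone volume and architecture. Rats were 6 months old, OVX 60 days before treatment, then dosed daily for 60 days. Test-agent doses were 10–3000 µg/kg, given as a once-daily subcutaneous injection; 6 mg/kg/day was given to the positive-control group. Groups were compared with vehicle by ANOVA plus LSD test.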

Rattus norvegicus [16] = assay: Endosteal mineralizing surface Histomorphometrically after a dose of 300 ug/kg in tibial diaphysis; assay type: functional; method in brief: as §3
Rattus norvegicus [17] = assay: Bone formation rate/tissue volume (%/year) bone measured histomorphometrically after a dose of 30 ug/kg in proximal tibial metaphysis; assay type: functional; details: at 30 µg/kg
Rattus norvegicus [18] = assay: Periosteal mineralizing surface (%) measured Histomorphometrically after a dose of 10 ug/kg in tibial diaphysis; assay type: functional
Method in brief: (§5)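 Rats on natural chow (1.46% Ca) were bilaterally ovariectomized at 6 months and left untreated for 60 days. They then received once-daily subcutaneous doses for 60 days, with vehicle of acetate-buffered saline, methylcellulose and polysorbate. Xylenol orange (90 mg/kg) was given before treatment and calcein (10 mg/kg) 14 and 4 days before sacrifice. Tibiae were analysed by fluorescent histomorphometry, 6-8 rats/group, ANOVA/LSD vs vehicle.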

Rattus norvegicus [19] = assay: Bone formation rate/bone volume (%/year) bone measured histomorphometrically after a dose of 100 ug/kg in proximal tibial metaphysis; assay type: functional; details: at 100 µg/kg
Rattus norvegicus [20] = assay: Endosteal mineralizing surface Histomorphometrically after a dose of 1000 ug/kg in tibial diaphysis; assay type: functional; method in brief: as §3
Rattus norvegicus [21] = assay: Mineral apposition rate ([…])bone measured Histomorphometrically after a dose of 1000 ug/kg in tibial diaphysis; assay type: functional; method in brief: as §3
Rattus norvegicus [22] = assay: connectivity density (mm-3) using micro Computed Tomography(CT) after a does of 10 ug/kg in Vertebral Bone; assay type: functional
Method in brief: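 Rats were ovariectomized at 6 months of age and, after 60 days, dosed subcutaneously once daily for 60 days, with vehicle of acetate-buffered saline, methylcellulose and polysorbate. At necropsy the fifth lumbar vertebra was scanned by micro-CT to obtain cancellous architecture. Groups were 6-8 rats; results were compared to vehicle by ANOVA with least significant difference test.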

Rattus norvegicus [23] = assay: Derived trabecular thickness (um) measured using micro Computed Tomography(CT) after a dose of 300 ug/kg in Vertebral Bone; assay type: functional, Trabecula; method in brief: as §4
Rattus norvegicus [24] = assay: Endosteal eroded surface(%) measured Histomorphometrically after a dose of 3000 ug/kg in tibial diaphysis; assay type: functional
Method in brief: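 Tibial histomorphometry in 6-month-old rats, OVX 60 days before treatment, then daily injection for 60 days. Vehicle was acetate-buffered saline with methylcellulose and polyoxyethylenesorbitan monooleate. Rats received xylenol orange 90 mg/kg before treatment and calcein 10 mg/kg at 14 and 4 days pre-sacrifice. Rats were killed by cardiac puncture under ketamine/xylazine. Groups were compared with vehicle by ANOVA plus LSD test.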

Rattus norvegicus [25] = assay: Tissue area (mm) measured Histomorphometrically after a dose of 100 ug/kg in tibial diaphysis; assay type: functional; method in brief: as §5
Rattus norvegicus [26] = assay: Trabecular no (mm)measured Histomorphometrically after a dose of 30 ug/kg in proximal tibial metaphysis; assay type: functional, Trabecula; method in brief: as §2
Rattus norvegicus [27] = assay: Mineral apposition rate ([…])bone measured Histomorphometrically after a dose of 300 ug/kg in tibial diaphysis; assay type: functional; method in brief: as §3
Rattus norvegicus [28] = assay: Mineralizing surface/bone surface(%) measured Histomorphometrically after a dose of 3000 ug/kg in proximal tibial metaphysis; assay type: functional; method in brief: as §1
Rattus norvegicus [29] = assay: Bone Volume /Tissue Volume (%)measured Histomorphometrically after a dose of 100 ug/kg in proximal tibial metaphysis; assay type: functional; details: at 100 µg/kg
Rattus norvegicus [30] = assay: Derived trabecular no […]measured using micro Computed Tomography(CT) after a dose of 300 ug/kg in Vertebral Bone; assay type: functional, Trabecula; method in brief: as §4
Rattus norvegicus [31] = assay: Bone formation rate/bone volume (%/year) bone measured histomorphometrically after a dose of 3000 ug/kg in proximal tibial metaphysis; assay type: functional; details: at 3000 µg/kg
Rattus norvegicus [32] = assay: Periosteal mineralizing surface (%) measured Histomorphometrically after a dose of 3000 ug/kg in tibial diaphysis; assay type: functional; method in brief: as §5
Rattus norvegicus [33] = assay: Mineralizing surface/bone surface(%) measured Histomorphometrically after a dose of 10 ug/kg in proximal tibial metaphysis; assay type: functional; method in brief: as §1

Question: Which Activity (Rattus norvegicus [1]) does the source give for `CP(=O)(O)CCC/C=C\C[C@@H]1[C@@H](/C=C/[C@@H](O)COc2ccccc2)[C@H](O)C[C@@H]1O` here?
Answer: 23.44%

Question: And the Activity (Rattus norvegicus [2])?
Answer: 18.23%

Question: What about the Mineral apposition rate (Rattus norvegicus [3]) of the same compound?
Answer: 1.06 µm/day

Question: What about the Trabecular no. (Rattus norvegicus [4]) of the same compound?
Answer: 1.64 1/mm

Question: And the Mineral apposition rate (Rattus norvegicus [5])?
Answer: 0.94 µm/day

Question: And the Activity (Rattus norvegicus [6])?
Answer: 3.63%

Question: What about the Marrow area (Rattus norvegicus [7]) of the same compound?
Answer: 0.89 mm

Question: And the Trabecular no. (Rattus norvegicus [8])?
Answer: 1.27 1/mm

Question: And the pKa [9]?
Answer: 3.1

Question: And the Periosteal mineral apposition rate (Rattus norvegicus [10])?
Answer: 0.31 µm/day

Question: What about the Trabecular thickness (Rattus norvegicus [11]) of the same compound?
Answer: 45.5 µm

Question: And the Endosteal mineralizing surface (Rattus norvegicus [12])?
Answer: 46.62%

Question: What about the Marrow area (Rattus norvegicus [13]) of the same compound?
Answer: 0.82 mm²

Question: What about the Mineral apposition rate (Rattus norvegicus [14]) of the same compound?
Answer: 1.03 µm/day

Question: What about the Derived trabecular number (Rattus norvegicus [15]) of the same compound?
Answer: 4.71 mm-1

Question: What about the Endosteal mineralizing surface (Rattus norvegicus [16]) of the same compound?
Answer: 29.02%

Question: What about the Activity (Rattus norvegicus [17]) of the same compound?
Answer: 17.55%

Question: What about the Periosteal mineralizing surface (Rattus norvegicus [18]) of the same compound?
Answer: 25.86%

Question: What about the Activity (Rattus norvegicus [19]) of the same compound?
Answer: 320.16%

Question: And the Endosteal mineralizing surface (Rattus norvegicus [20])?
Answer: 35.29%

Question: What about the Mineral apposition rate (Rattus norvegicus [21]) of the same compound?
Answer: 1.01 µm/day

Question: And the Connectivity density (Rattus norvegicus [22])?
Answer: 60.28 mm**-3

Question: What about the Derived trabecular thickness (Rattus norvegicus [23]) of the same compound?
Answer: 79.5 µm

Question: And the Endosteal eroded surface (Rattus norvegicus [24])?
Answer: 2.2%

Question: What about the Tissue area (Rattus norvegicus [25]) of the same compound?
Answer: 4.95 mm

Question: And the Trabecular no. (Rattus norvegicus [26])?
Answer: 0.87 1/mm

Question: And the Mineral apposition rate (Rattus norvegicus [27])?
Answer: 0.53 µm/day

Question: What about the Activity (Rattus norvegicus [28]) of the same compound?
Answer: 23.66%

Question: And the Activity (Rattus norvegicus [29])?
Answer: 5.84%

Question: What about the Derived trabecular number (Rattus norvegicus [30]) of the same compound?
Answer: 4.86 mm-1

Question: And the Activity (Rattus norvegicus [31])?
Answer: 247.55%

Question: What about the Periosteal mineralizing surface (Rattus norvegicus [32]) of the same compound?
Answer: 11.109%

Question: What about the Activity (Rattus norvegicus [33]) of the same compound?
Answer: 28.37%
